Like-named read-outs stand apart in the source and are kept apart here. Marks after values point to notes of the source that are not given here. Values belong to the molecule of their own block, whether it stands above or below them.
Legend:
[1] = Ca^2+, I=0.1 M, NaNO3, ref [54], cited from earlier work
[2] = Zn^2+, cited from earlier work
[3] = I=0.15 M, NaClO4; ref [45]; cited from earlier work
[4] = Mg^2+; I=0.5 M, KNO3; ref [53]; cited from earlier work
[5] = Cu^2+, cited from earlier work; for log β [ML]/[M][L]: I=0.5 M, NaNO3, ref [57]
[6] = ref [51], [52]; cited from earlier work
[7] = Protonation constants by pH-potentiometric titration; assay type: physicochemical
How it was run: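 Test compound (2.28 mM) titrated directly with standardized NaOH over pH 1.80–12.00. Samples were 6.00 mL, thermostatted at 25 °C, held at 0.15 M NaCl, stirred under N2. The electrode was calibrated with KH-phthalate (pH 4.005) and borax (pH 9.177) buffers. [H+] was obtained by the Irving method (pKw 13.820). Protonation constants come from fitting the pH-potentiometric data.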

[8] = Formation constants with Mg2+; assay type: binding; conditions: Mg^2+; I=0.15 M NaCl, T=298 K
How it was run: (§1)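 Complexes were studied by direct pH-potentiometric titration at 1:1 and 2:1 metal-to-ligand ratios, with 150–200 data pairs and 1 min equilibration per point. With metal in excess, titration continued until precipitate appeared (pH 7–9). Samples were at 25 °C, 0.15 M NaCl, under N2, with a calibrated electrode and [H+] corrected by the Irving method.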

[9] = Formation constants with Zn2+; assay type: binding; conditions: Zn^2+; I=0.15 M NaCl, T=298 K
How it was run: as §1

[10] = Formation constants with Ca2+; assay type: binding; conditions: Ca^2+; I=0.15 M NaCl, T=298 K
How it was run: as §1

[11] = Metabolic stability in mouse liver microsomes; assay type: in vitro ADME; conditions: murine liver microsomes
How it was run: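 Male ICR/CD-1 mouse liver microsomes (0.25 mg) in 50 mM Tris pH 7.5 with test compound at 2 µM final (DMSO stock). Incubated at 37 °C with shaking and an NADPH-regenerating system (NADP, glucose-6-phosphate, G6P dehydrogenase). Time points were quenched with acetonitrile, 0.2% formic acid and tolbutamide internal standard; the T0 sample was quenched before compound or cofactors were added. Parent was measured by LC-MS/MS (223.1→180.1). Half-life = 0.693/slope of ln % remaining versus time.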

[12] = Formation constants with Cu2+; assay type: binding; conditions: Cu^2+, I=0.15 M NaCl, T=298 K
FRDA cells = conditions: at 125 nM; toxicity induced by BSO in FRDA cells; ref [5]; cited from earlier work
[13] = Metabolic stability in mouse hepatocytes; assay type: in vitro ADME
How it was run: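 Murine hepatocytes (1×10^6/mL) incubated with test compound (2 µM final, DMSO stock) for 0–240 min at 37 °C, 5% CO2. Reactions were quenched with two volumes of acetonitrile containing 0.15% formic acid and tolbutamide internal standard, then analysed by LC-MS/MS. % remaining is relative to T0. Half-life = 0.693/slope of ln % remaining versus time; CLint was taken from the slope of ln peak-area ratio versus time.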

Structure (SMILES): C1CNCCNCCNCCN1 [cyclen]
log β [ML]/[M][L] [1]: 3.12
log β [ML]/[M][L] ([1]; listed as Cyclen): 3.12^b
log β [ML]/[M][L] ([2]; ref [58]): 16.2^e
log K1^H (protonation constant) [3]: 10.66
log K2^H (protonation constant) [3]: 9.69
log K3^H (protonation constant) [3]: 1.41
∑ log KN-donors [3]: 21.76
log β [ML]/[M][L] [4]: 2.25^a
log β [ML]/[M][L] [5]: 23.3
log β [ML]/[M][L] ([5]; listed as Cyclen): 23.3^d

Structure (SMILES): Oc1cccnc1 [3-pyridol]
acidity constant of aromatic -OH functionality [6]: 8.72

Structure (SMILES): Oc1ccncc1 [4-pyridol]
acidity constant of aromatic -OH functionality [6]: 11.09

log K1^H (protonation constant) ([7]; I=0.15 M NaCl, T=298 K): 11.37 (1)
log K2^H (protonation constant) ([7]; I=0.15 M NaCl, T=298 K): 8.22(5)
∑ log KN-donors ([7]; I=0.15 M NaCl, T=298 K): 21.20
log K3^H (protonation constant) ([7]; I=0.15 M NaCl, T=298 K, for L2 and L3 the pyridol -OH): 1.61(5)
Structure (SMILES): c1cc2nc(c1)CNCCNCCNC2 [L1, 3,6,9,15-tetraazabicyclo[9.3.1]penta-deca-1(15),11,13-triene]
log β [ML]/[M][L] ([2]; I=0.5 M, KNO3, ref [47]): 14.40^f
log β [ML]/[M][L][OH^−] ([2]; I=0.5 M, KNO3, ref [47]): 8.50^f
log β [ML]/[M][L][OH^−] ([5]; previously described by others, ref [47], [57], [58], [62]): 7.48^c
log β [ML]/[M][L] [8]: 4.04(2)

% of molecule retained at termination of the experiment ([11]; NADPH regenerating system, 2 µM): 65%
in vitro half-life ([11]; NADPH regenerating system, 2 µM, substrate depletion): greater than 120 min
clearance classification ([11]; Phase I): low-moderate clearance
isoelectric point (pI) [7]: 10.31
log K1^H (protonation constant) ([7]; I=0.15 M NaCl, T=298 K): 11.56(3)
log K2^H (protonation constant) ([7]; I=0.15 M NaCl, T=298 K): 9.05(5)
log K4^H (protonation constant) ([7]; I=0.15 M NaCl, T=298 K): 1.68(5)
∑ log KN-donors ([7]; I=0.15 M NaCl, T=298 K): 22.29
fraction of [H2(L2)]^+ species in solution ([7]; at biological pH): 97%
calculated Clint ([13]; murine hepatocytes): < 0.02 µL/min/million cells
clearance classification ([13]; murine hepatocytes): low clearance
half-life ([13]; murine hepatocytes 1×10^6/mL, 2 µM, 0–240 min): greater than 240 min
% depleted over the time course of the experiment ([13]; murine hepatocytes, 0–240 min): 2–9%
Structure (SMILES): Oc1cc2nc(c1)CNCCNCCNC2 [L2, 3,6,9,15-tetraazabicyclo[9.3.1]penta-deca-1(15),11,13-trien-13-ol]
log β [MH2L]/[M][L][H^+]^2 [9]: 25.72(7)
log β [MHL]/[M][L][H^+] [9]: 23.02(3)
log β [ML]/[M][L] [9]: 17.18(7)
log β [ML]/[M][L][OH^−] [9]: 8.92(9)
log β [MHL]/[M][L][H^+] [10]: 13.66(5)
log β [MHL]/[M][L][H^+] [12]: 25.79(3)
log β [ML]/[M][L] [12]: 19.16(11)
log β [ML]/[M][L][OH^−] [12]: 8.55(13)
log β [MH2L]/[M][L][H^+]^2 ([12]; determined by direct UV-vis titration): 28.38(5)^a
quenching of radical based toxicity (FRDA cells): 100%
log β [MHL]/[M][L][H^+] [8]: 13.53(2)
log β [ML]/[M][L] [8]: 4.96(1)

Reference: publication PMC6863055 (Dalton transactions (Cambridge, England : 2003), 2019)
